Source: ChEMBL document CHEMBL1125288, “Structure-activity relationships of 1-[(2-hydroxyethoxy)methyl]-6-(phenylthio)thymine analogues: effect of substitutions at the C-6 phenyl ring and at the C-5 position on anti-HIV-1 activity” (J Med Chem, 1992)

How the values were obtained:
[1] = Concentration required to achieve 50% protection of MT-4 cells against the cytopathic effect of HIV-1.; type: functional, cell-based; conditions: Homo sapiens, MT4
Method in brief: (§1)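 MT-4 cells at 1 × 10^6 cells/mL were infected with HIV-1 (HTLV-IIIB) or HIV-2 (LAV-2ROD) at an MOI of 0.02 (virus titrated as CCID50 in MT-4). Cells were plated immediately onto serial compound dilutions from DMSO stocks of 50 mM or higher. After 4 days at 37 °C, viable cells were counted by MTT.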

[2] = system: MT4; experiment: Concentration required to reduce the viability of mock-infected MT-4 cells by 50%.; type: functional; conditions: Homo sapiens
Method in brief: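 Mock-infected MT-4 cells were run in parallel with the antiviral assay: 1 × 10^6 cells/mL, serial compound dilutions, 4 days at 37 °C.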

[3] = Concentration of compound required to reduce the viability of mock-infected PBL(peripheral blood lymphocytes) cells. by 50%; type: functional; conditions: Homo sapiens
[4] = Concentration required inhibit HIV-1 (HTLV-IIIb strain) replication in PBL(peripheral blood lymphocytes) cells.; type: functional, cell-based; conditions: Homo sapiens
Method in brief: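 Phytohemagglutinin-stimulated PBL at 1 × 10^6 cells/mL were infected with HIV-1 HTLV-IIIB at an MOI of 0.2 and cultured at 37 °C with varied compound concentrations. On day 4 cells were subcultured 1:5 into fresh medium with compound. On day 7, p24 antigen in the supernatant was measured by sandwich ELISA, and EC50 was derived.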

[5] = Concentration of compound required to reduce the viability of mock-infected HIV-2 (LAV-2ROD)/MT-4 cells by 50%; type: functional; conditions: Homo sapiens, MT4
Method in brief: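 Mock-infected MT-4 cells, run in parallel with the HIV-2 LAV-2ROD antiviral assay. Cells at 1 × 10^6 cells/mL were plated into wells holding serial compound dilutions, with DMSO stocks at 50 mM or higher. After 4 days at 37 °C, viable cells were counted by the MTT method.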

[6] = Concentration required inhibit HIV-2 (LAV-2ROD)replication in MT-4 cells.; type: functional, cell-based; conditions: Homo sapiens, MT4; method in brief: as §1

SMILES	EC50 [1] [µM]	CC50 [2] [µM]	CC50 [3] [µM]	EC50 [4] [µM]	CC50 [5] [µM]	EC50 [6] [µM]
O=C(Nc1ccccc1)c1c(Sc2ccccc2)n(COCCO)c(=O)[nH]c1=O	> 18	18	–	–	–	–
Cc1c(Sc2cccc(I)c2)n(COCCO)c(=O)[nH]c1=O	10	106	–	–	–	–
Cc1c(Sc2cccc(Cl)c2)n(COCCO)c(=O)[nH]c1=O	13	210	–	–	–	–
Cc1cccc(Sc2c(C)c(=O)[nH]c(=O)n2COCCO)c1	2.6	420	–	–	–	–
Cc1c(Sc2cccc(C(N)=O)c2)n(COCCO)c(=O)[nH]c1=O	> 306	306	–	–	–	–
Cc1c(Sc2cccc(F)c2)n(COCCO)c(=O)[nH]c1=O	3.3	282	–	–	–	–
Cc1c(Sc2ccccc2)n(COCCO)c(=S)[nH]c1=O	0.98	123	–	–	–	–
Cc1c(Sc2ccc(O)cc2)n(COCCO)c(=O)[nH]c1=O	> 277	277	–	–	–	–
CCc1c(Sc2ccccc2)n(COCCO)c(=O)[nH]c1=O	0.12	400	108	0.19	400	> 400
Cc1c(Sc2ccccc2)n(COCCO)c(=O)[nH]c1=O [HEPT]	7	743	640	7.9	740	> 250
Cc1c(Sc2cccc(Br)c2)n(COCCO)c(=O)[nH]c1=O	5.7	141	–	–	–	–
Cc1c(Sc2ccccc2Cl)n(COCCO)c(=O)[nH]c1=O	> 130	130	–	–	–	–
Cc1cn([C@H]2C[C@H](N=[N+]=[N-])[C@@H](CO)O2)c(=O)[nH]c1=O [ZIDOVUDINE]	0.006	7.8	–	–	–	–
CCCc1c(Sc2ccccc2)n(COCCO)c(=O)[nH]c1=O	3.4	244	–	–	–	–
Cc1c(Sc2ccc(C#N)cc2)n(COCCO)c(=O)[nH]c1=O	> 250	> 250	–	–	–	–
Cc1c(Sc2ccc([N+](=O)[O-])cc2)n(COCCO)c(=O)[nH]c1=O	> 190	190	–	–	–	–
CC(=O)c1cccc(Sc2c(C)c(=O)[nH]c(=O)n2COCCO)c1	7.3	228	–	–	–	–
CCc1cccc(Sc2c(C)c(=O)[nH]c(=O)n2COCCO)c1	2.7	181	–	–	–	–
Cc1c(Sc2ccccc2[N+](=O)[O-])n(COCCO)c(=O)[nH]c1=O	140	> 250	–	–	–	–
Cc1c(Sc2cccc(O)c2)n(COCCO)c(=O)[nH]c1=O	82	446	–	–	–	–
COC(=O)c1cccc(Sc2c(C)c(=O)[nH]c(=O)n2COCCO)c1	7.9	221	–	–	–	–
CC(C)c1c(Sc2ccccc2)n(COCCO)c(=O)[nH]c1=O	0.063	231	–	–	–	–

SMILES	EC50 [1] [µM]	CC50 [2] [µM]	CC50 [3] [µM]	EC50 [4] [µM]	CC50 [5] [µM]	EC50 [6] [µM]
COc1ccccc1Sc1c(C)c(=O)[nH]c(=O)n1COCCO	19	> 250	–	–	–	–
Cc1c(Sc2cccc(C(C)(C)C)c2)n(COCCO)c(=O)[nH]c1=O	12	75	–	–	–	–
C=CCc1c(Sc2ccccc2)n(COCCO)c(=O)[nH]c1=O	2.5	183	–	–	–	–
COc1ccc(Sc2c(C)c(=O)[nH]c(=O)n2COCCO)cc1	> 250	> 250	–	–	–	–
Cc1cc(C)cc(Sc2c(C)c(=O)[nH]c(=S)n2COCCO)c1	0.22	172	–	–	–	–
COc1cccc(Sc2c(C)c(=O)[nH]c(=O)n2COCCO)c1	22	> 250	–	–	–	–
CCc1c(Sc2cc(Cl)cc(Cl)c2)n(COCCO)c(=O)[nH]c1=O	0.014	51	–	–	–	–
Cc1c(Sc2cccc(CO)c2)n(COCCO)c(=O)[nH]c1=O	> 292	292	–	–	–	–
Cc1ccccc1Sc1c(C)c(=O)[nH]c(=O)n1COCCO	71	> 250	–	–	–	–
Cc1c(Sc2cccc(C(F)(F)F)c2)n(COCCO)c(=O)[nH]c1=O	45	196	–	–	–	–
Cc1c(Sc2cccc(C(=O)O)c2)n(COCCO)c(=O)[nH]c1=O	> 352	352	–	–	–	–
COC(=O)c1c(Sc2ccccc2)n(COCCO)c(=O)[nH]c1=O	> 6.6	6.6	–	–	–	–
CC(=O)c1ccc(Sc2c(C)c(=O)[nH]c(=O)n2COCCO)cc1	> 110	110	–	–	–	–
Cc1cc(C)cc(Sc2c(C(C)C)c(=O)[nH]c(=O)n2COCCO)c1	–	128	–	–	–	–
Cc1c(Sc2cccc([N+](=O)[O-])c2)n(COCCO)c(=O)[nH]c1=O	34	170	–	–	–	–
Cc1c(Sc2ccc(F)cc2)n(COCCO)c(=O)[nH]c1=O	> 250	> 250	–	–	–	–
Cc1c(Sc2ccc(Cl)cc2)n(COCCO)c(=O)[nH]c1=O	> 250	> 250	–	–	–	–
Cc1cc(C)cc(Sc2c(C)c(=O)[nH]c(=O)n2COCCO)c1	–	243	–	–	–	–
Cc1c(Sc2cc(Cl)cc(Cl)c2)n(COCCO)c(=O)[nH]c1=O	1.3	130	–	–	–	–
CCc1c(Sc2cc(C)cc(C)c2)n(COCCO)c(=O)[nH]c1=O	–	149	–	–	–	–
Cc1ccc(Sc2c(C)c(=O)[nH]c(=O)n2COCCO)cc1	220	> 250	–	–	–	–
Cc1c(Sc2cccc(C#N)c2)n(COCCO)c(=O)[nH]c1=O	10	234	–	–	–	–
